Results reported in ChEMBL document CHEMBL1143237, “Sulfonamide-1,2,4-triazole derivatives as antifungal and antibacterial agents: synthesis, biological evaluation, lipophilicity, and conformational studies” (Bioorg Med Chem, 2008).
≈ marks a conversion by molar mass, not a printed value.

How the values were obtained:
[1] = system: Escherichia coli; assay: Antibacterial activity against Escherichia coli ATCC 35210 after 24 hrs by microdilution test; assay type: functional; settings: ATCC 35210, 24 h
In short: (§1)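 Broth microdilution in LB medium in 96-well plates. Inoculum 1.0 × 10⁴ CFU per well, from a suspension set to 1.0 × 10⁵ CFU/ml in sterile saline. Compounds at […] µg/ml. Incubation 24 h at 28 °C. MIC is the lowest concentration with no visible growth under a binocular microscope. MBC by subculturing 2 µl into fresh broth for a further 72 h. OD540 read against blank. DMSO negative control.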

[2] = system: Talaromyces funiculosus; assay: Antifungal activity against Penicillium funiculosum ATCC 36839 after 72 hrs by microdilution test; assay type: functional; settings: ATCC 36839, 72 h
In short: (§2)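 Modified microdilution in malt broth. Spores were washed from malt agar with sterile 0.85% saline containing 0.1% Tween 80 and adjusted to about 1.0 × 10⁵ per well. Compounds were dissolved in DMSO and tested at […] µg/ml. Incubation 72 h at 28 °C. MIC is the lowest concentration with no visible growth under a binocular microscope. MFC by 2 µl subculture and a further 72 h at 28 °C.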

[3] = system: Staphylococcus epidermidis; assay: Antibacterial activity against Staphylococcus epidermidis ATCC 12228 after 24 hrs by microdilution test; assay type: functional; settings: ATCC 12228, 24 h; in short: as §1
[4] = system: Aspergillus niger; assay: Antifungal activity against Aspergillus niger ATCC 6275 after 72 hrs by microdilution test; assay type: functional; settings: ATCC 6275, 72 h; in short: as §2
[5] = system: Enterobacter cloacae; assay: Antibacterial activity against Enterobacter cloacae after 24 hrs by microdilution test; assay type: functional; in short: as §1
[6] = system: Aspergillus versicolor; assay: Antifungal activity against Aspergillus versicolor ATCC 11730 after 72 hrs by microdilution test; assay type: functional; settings: ATCC 11730, 72 h; in short: as §2
[7] = system: Aspergillus ochraceus; assay: Antifungal activity against Aspergillus ochraceus ATCC 12066 after 72 hrs by microdilution test; assay type: functional; settings: ATCC 12066, 72 h; in short: as §2
[8] = system: Salmonella typhimurium; assay: Antibacterial activity against Salmonella Typhimurium ATCC 13311 after 24 hrs by microdilution test; assay type: functional, Salmonella enterica subsp. enterica serovar Typhimurium; settings: Salmonella enterica, ATCC 13311, 24 h; in short: as §1
[9] = system: Bacillus cereus; assay: Antibacterial activity against Bacillus cereus ATCC 10907 after 24 hrs by microdilution test; settings: ATCC 10907, 24 h
[10] = system: Trichoderma viride; assay: Antifungal activity against Trichoderma viride IAM 5061 after 72 hrs by microdilution test; assay type: functional; in short: as §2
[11] = system: Salmonella enteritidis; assay: Antibacterial activity against Salmonella enteritidis ATCC 13076 after 24 hrs by microdilution test; assay type: functional, Salmonella enterica subsp. enterica serovar Enteritidis; settings: Salmonella enterica, ATCC 13076, 24 h; in short: as §1
[12] = system: Aspergillus flavus; assay: Antifungal activity against Aspergillus flavus ATCC 9643 after 72 hrs by microdilution test; assay type: functional; settings: ATCC 9643, 72 h; in short: as §2
[13] = Partition coefficient, log P of the compound; assay type: physicochemical; settings: octanol/water
In short: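 Calculated, not measured: AlogP, IAlogP, ClogP, Cosmo logP, mlogP, Kowwin and XlogP were computed and averaged.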

[14] = system: Micrococcus luteus; assay: Antibacterial activity against Micrococcus flavus ATCC 10240 after 24 hrs by microdilution test; assay type: functional; settings: ATCC 10240, 24 h; in short: as §1

MIC [1]: 100 µg/mL (≈ 216 µM)
MIC [2]: 100 µg/mL (≈ 216 µM)
MIC [3]: 150 µg/mL (≈ 324 µM)
MIC [4]: 100 µg/mL (≈ 216 µM)
MIC [5]: 100 µg/mL (≈ 216 µM)
MIC [6]: 100 µg/mL (≈ 216 µM)
MIC [7]: 100 µg/mL (≈ 216 µM)
MIC [8]: 150 µg/mL (≈ 324 µM)
MIC [9]: 150 µg/mL (≈ 324 µM)
MIC [10]: 50 µg/mL (≈ 108 µM)
MIC [11]: 150 µg/mL (≈ 324 µM)
MIC [12]: 100 µg/mL (≈ 216 µM)
logP [13]: 2.48
MIC [14]: 150 µg/mL (≈ 324 µM)
SMILES: CCN(CC)S(=O)(=O)c1cc(OC)c(OC)cc1Cc1n[nH]c(=S)n1-c1ccccc1
MBC [1]: 150 µg/mL (≈ 324 µM)
MFC [2]: 150 µg/mL (≈ 324 µM)
MBC [3]: 150 µg/mL (≈ 324 µM)
MFC [4]: 150 µg/mL (≈ 324 µM)
MBC [5]: 100 µg/mL (≈ 216 µM)
MFC [6]: 150 µg/mL (≈ 324 µM)
MFC [7]: 150 µg/mL (≈ 324 µM)
MBC [8]: 150 µg/mL (≈ 324 µM)
MBC [9]: 150 µg/mL (≈ 324 µM)
MFC [10]: 100 µg/mL (≈ 216 µM)
MBC [11]: 150 µg/mL (≈ 324 µM)
MFC [12]: 150 µg/mL (≈ 324 µM)
MBC [14]: 150 µg/mL (≈ 324 µM)
